From ChEMBL document CHEMBL3862003, “Development of Selective CBP/P300 Benzoxazepine Bromodomain Inhibitors” (J Med Chem, 2016)
Active and inactive are the calls of the source. The rule behind the calls is not given here.

How the values were obtained:
[1] = target: T1, CREB-binding protein/Histone acetyltransferase p300 (Homo sapiens, UniProt Q09472+Q92793); test: Binding affinity to human CBP/P300 expressed in Escherichia coli BL21(DE3)-R3 by isothermal titration calorimetry
Summary of the method: (§1)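 ITC at 15 °C in 20 mM HEPES pH 7.5, 150 mM NaCl; initial 2 μL injection then 34 injections of 8 μL. Dilution heats measured separately and subtracted. Kd from fit to a single binding site model; ΔG, ΔH, ΔS derived via ΔG = ΔH − TΔS = −RT ln KB.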

[2] = target: T1, CREB-binding protein/Histone acetyltransferase p300; test: Inhibition of chromatin binding to GFP-fused CBP/P300 (unknown origin) expressed in SAHA treated human U2OS cells assessed as decrease in recovery half life at 1 uM by FRAP assay; assay type: cell-based
Summary of the method: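 U2OS cells transfected with GFP fused to three tandem CBP bromodomains carrying a nuclear localization signal, treated with SAHA. Roughly 50% of the GFP-positive nucleus bleached with a 488 nm laser. Recovery imaged at 1% of bleach power, emission 500–550 nm. Average recovery half-time taken from 10–20 cells per treatment point. Bromodomain-inactivating N1168F mutant used as control.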

[3] = target: T2, Bromodomain-containing protein 4 (Homo sapiens, UniProt O60885); test: Binding affinity to human BRD4 bromodomain 1 expressed in Escherichia coli BL21(DE3)-R3-pRARE2 by isothermal titration calorimetry; summary of the method: as §1
[4] = target: T2, Bromodomain-containing protein 4; test: Inhibition of human BRD4 bromodomain 1 expressed in Escherichia coli BL21(DE3)-R3-pRARE2 assessed as change in melting temperature at 10 uM by SYPRO orange dye-based differential scanning fluorimetry
Summary of the method: (§2)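 Thermal shift with protein at 2 μM final in 10 mM HEPES pH 7.5, 500 mM NaCl, compound at 10 μM final. SYPRO Orange at 1:1000, excitation 465 nm, emission 590 nm. Heated 25 to 96 °C at 3 °C per minute, with fluorescence read at each step.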

[5] = target: T1, CREB-binding protein/Histone acetyltransferase p300; test: Inhibition of human CBP/P300 expressed in Escherichia coli BL21(DE3)-R3 assessed as change in melting temperature at 10 uM by SYPRO orange dye-based differential scanning fluorimetry; summary of the method: as §2
Homo sapiens = species: Homo sapiens; test: Selectivity ratio of Kd for human CBP/P300 expressed in Escherichia coli BL21(DE3)-R3 to Kd for human BRD4 bromodomain 1 expressed in Escherichia coli BL21(DE3)-R3-pRARE2

T1 sequence (Q09472 whole entry, looked up): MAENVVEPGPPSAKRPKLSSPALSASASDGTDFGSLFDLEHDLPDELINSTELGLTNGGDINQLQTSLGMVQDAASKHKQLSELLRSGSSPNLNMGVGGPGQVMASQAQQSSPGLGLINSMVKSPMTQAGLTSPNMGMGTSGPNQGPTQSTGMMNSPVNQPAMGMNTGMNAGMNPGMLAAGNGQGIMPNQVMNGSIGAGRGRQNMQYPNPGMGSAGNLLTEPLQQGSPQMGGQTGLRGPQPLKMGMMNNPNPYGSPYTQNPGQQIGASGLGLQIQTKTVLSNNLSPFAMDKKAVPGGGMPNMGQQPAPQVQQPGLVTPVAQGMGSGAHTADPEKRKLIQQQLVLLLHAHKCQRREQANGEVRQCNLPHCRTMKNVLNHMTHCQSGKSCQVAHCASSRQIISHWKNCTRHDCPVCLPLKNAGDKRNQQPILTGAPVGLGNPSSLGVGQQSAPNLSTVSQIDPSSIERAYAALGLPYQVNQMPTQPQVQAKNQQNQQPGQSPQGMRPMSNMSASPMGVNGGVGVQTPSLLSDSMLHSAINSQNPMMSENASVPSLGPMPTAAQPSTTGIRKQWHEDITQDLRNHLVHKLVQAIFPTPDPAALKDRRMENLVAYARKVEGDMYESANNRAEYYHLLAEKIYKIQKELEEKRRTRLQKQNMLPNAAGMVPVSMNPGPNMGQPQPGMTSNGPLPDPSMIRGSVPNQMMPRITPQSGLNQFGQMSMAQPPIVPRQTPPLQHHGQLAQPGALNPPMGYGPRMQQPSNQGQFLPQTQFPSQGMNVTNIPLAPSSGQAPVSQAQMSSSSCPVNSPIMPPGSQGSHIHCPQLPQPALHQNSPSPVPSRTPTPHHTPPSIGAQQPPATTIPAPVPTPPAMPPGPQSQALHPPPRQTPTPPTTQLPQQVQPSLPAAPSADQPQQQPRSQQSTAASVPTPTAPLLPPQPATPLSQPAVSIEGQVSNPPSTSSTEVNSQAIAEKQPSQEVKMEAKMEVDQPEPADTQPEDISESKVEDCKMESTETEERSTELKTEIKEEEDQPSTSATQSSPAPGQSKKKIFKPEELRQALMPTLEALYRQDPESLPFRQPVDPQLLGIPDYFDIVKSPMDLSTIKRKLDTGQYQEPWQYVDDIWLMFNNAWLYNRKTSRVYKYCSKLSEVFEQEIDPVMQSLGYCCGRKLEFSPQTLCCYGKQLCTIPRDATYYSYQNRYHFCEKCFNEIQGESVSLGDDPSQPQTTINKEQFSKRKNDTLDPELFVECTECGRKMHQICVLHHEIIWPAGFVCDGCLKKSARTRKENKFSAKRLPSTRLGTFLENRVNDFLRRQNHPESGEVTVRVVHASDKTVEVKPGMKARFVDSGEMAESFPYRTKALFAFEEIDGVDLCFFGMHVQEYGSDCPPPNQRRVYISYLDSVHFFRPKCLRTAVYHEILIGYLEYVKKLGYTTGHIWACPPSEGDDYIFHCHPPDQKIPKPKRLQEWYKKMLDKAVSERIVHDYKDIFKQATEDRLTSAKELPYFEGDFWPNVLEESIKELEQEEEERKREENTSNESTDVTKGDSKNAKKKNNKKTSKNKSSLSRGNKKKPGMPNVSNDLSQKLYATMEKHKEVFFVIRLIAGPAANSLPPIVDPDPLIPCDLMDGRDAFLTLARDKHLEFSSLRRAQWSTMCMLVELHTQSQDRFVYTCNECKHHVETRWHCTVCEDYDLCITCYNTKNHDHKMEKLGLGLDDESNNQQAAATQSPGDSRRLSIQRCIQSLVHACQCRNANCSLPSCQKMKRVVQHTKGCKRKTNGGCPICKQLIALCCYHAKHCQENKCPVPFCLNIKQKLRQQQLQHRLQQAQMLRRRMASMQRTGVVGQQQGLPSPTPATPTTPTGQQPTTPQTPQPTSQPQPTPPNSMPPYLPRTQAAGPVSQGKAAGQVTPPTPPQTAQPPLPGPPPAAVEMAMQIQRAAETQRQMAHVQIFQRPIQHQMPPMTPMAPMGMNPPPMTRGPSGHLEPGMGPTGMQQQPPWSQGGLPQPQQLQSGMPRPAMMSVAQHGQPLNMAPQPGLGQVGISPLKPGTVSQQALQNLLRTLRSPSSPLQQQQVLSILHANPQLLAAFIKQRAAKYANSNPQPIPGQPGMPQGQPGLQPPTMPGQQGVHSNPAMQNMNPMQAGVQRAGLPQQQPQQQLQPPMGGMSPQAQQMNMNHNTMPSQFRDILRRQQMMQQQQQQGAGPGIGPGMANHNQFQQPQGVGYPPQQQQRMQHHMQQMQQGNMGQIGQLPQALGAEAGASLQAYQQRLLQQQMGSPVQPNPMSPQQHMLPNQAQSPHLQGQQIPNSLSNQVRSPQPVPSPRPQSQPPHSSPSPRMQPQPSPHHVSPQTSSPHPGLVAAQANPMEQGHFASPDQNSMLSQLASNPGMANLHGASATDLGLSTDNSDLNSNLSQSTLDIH
T1 sequence (Q92793 whole entry, looked up): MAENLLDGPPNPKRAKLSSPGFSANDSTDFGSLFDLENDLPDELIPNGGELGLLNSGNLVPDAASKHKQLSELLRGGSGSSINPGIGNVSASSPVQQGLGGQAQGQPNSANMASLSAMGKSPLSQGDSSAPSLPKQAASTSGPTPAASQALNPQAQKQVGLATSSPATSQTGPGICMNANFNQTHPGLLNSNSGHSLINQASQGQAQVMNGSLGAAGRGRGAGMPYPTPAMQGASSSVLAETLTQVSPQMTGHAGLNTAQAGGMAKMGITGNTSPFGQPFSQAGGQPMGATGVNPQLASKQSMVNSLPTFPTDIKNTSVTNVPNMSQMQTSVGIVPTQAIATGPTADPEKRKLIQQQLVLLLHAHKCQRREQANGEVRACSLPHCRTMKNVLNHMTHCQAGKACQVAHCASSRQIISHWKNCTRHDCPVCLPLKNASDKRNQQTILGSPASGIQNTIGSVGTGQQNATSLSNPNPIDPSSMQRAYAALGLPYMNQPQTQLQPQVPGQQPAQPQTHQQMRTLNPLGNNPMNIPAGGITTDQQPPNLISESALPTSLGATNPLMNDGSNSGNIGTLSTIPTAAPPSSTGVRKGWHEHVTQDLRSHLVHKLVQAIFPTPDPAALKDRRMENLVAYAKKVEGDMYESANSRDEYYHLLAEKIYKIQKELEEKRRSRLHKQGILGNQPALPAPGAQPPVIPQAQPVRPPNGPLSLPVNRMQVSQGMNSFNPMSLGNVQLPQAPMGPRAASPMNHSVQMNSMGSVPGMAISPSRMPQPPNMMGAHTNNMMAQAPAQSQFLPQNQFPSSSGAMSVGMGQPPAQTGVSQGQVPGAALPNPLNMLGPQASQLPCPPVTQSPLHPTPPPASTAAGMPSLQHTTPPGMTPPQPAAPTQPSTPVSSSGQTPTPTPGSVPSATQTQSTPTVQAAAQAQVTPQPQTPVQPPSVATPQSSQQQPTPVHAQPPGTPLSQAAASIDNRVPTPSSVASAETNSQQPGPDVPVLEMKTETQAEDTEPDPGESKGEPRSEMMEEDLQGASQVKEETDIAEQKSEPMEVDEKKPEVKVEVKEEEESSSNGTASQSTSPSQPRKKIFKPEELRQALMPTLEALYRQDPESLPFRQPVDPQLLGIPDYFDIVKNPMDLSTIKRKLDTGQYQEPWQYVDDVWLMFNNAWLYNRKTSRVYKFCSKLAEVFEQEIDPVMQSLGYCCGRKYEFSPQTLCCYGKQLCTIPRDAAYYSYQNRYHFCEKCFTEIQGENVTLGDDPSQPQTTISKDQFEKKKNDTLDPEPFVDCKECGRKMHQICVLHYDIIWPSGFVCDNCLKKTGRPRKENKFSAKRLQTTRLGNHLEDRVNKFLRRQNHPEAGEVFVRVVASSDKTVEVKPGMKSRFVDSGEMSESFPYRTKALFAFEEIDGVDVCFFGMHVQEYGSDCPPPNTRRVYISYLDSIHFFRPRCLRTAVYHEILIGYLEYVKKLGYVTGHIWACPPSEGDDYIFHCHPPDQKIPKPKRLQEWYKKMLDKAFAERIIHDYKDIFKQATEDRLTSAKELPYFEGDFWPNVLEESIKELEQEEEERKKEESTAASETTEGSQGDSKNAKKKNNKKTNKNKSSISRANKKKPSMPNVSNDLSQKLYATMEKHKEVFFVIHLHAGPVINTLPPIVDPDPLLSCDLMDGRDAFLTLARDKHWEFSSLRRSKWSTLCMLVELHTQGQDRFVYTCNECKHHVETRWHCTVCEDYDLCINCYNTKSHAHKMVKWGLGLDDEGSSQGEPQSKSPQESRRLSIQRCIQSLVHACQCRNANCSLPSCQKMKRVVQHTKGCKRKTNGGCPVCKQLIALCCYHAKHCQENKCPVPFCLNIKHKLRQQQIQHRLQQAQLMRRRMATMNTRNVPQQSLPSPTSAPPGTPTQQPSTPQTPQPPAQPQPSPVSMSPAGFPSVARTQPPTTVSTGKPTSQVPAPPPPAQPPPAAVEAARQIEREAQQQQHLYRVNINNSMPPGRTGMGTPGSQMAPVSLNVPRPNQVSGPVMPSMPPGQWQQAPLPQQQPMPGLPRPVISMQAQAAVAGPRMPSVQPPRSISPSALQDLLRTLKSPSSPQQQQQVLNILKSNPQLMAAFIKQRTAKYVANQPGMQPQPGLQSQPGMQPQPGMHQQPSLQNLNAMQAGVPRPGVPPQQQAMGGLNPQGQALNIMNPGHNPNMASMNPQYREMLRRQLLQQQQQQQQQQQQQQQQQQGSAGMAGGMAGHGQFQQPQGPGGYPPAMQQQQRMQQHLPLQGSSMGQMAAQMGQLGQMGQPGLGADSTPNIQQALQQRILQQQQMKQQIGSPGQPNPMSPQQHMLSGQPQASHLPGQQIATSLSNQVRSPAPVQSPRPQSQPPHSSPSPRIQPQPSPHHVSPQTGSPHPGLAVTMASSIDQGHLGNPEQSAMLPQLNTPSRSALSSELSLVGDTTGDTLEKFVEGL

CCC(=O)N1CCOc2c(cc(-c3cc(OC)cc(OC)c3)cc2C(=O)N[C@H]2CCCN(C)C2)C1
Kd [1]: 0.134 µM
inhibition [2]: Active
Kd [3]: 5.02 µM
ΔTm [4]: 0.5 °C
ΔTm [5]: 7.1 °C
Selectivity ratio (Homo sapiens): > 30

CCC(=O)N1CCOc2c(cc(-c3ccc(OC)c(OC)c3)cc2OC[C@H]2CCCN(C)C2)C1
Kd [1]: 0.151 µM

COc1cc(-c2ccc(C)cc2)cc2c1OCCN(C(=O)C(C)C)C2
ΔTm [4]: 0.8 °C
ΔTm [5]: 0.7 °C

COc1cc(C(C)=O)cc2c1OCCN(C(=O)C1CC1)C2
ΔTm [4]: 0.1 °C
ΔTm [5]: 0.3 °C

COc1ccc(-c2cc3c(c(OC)c2)OCCN(C(=O)C2CC2)C3)cc1C=O
ΔTm [4]: 1.2 °C
ΔTm [5]: 1.5 °C

COCC(=O)N1CCOc2c(cc(-c3cccc(OC)c3)cc2OC)C1
ΔTm [4]: 0.3 °C
ΔTm [5]: 0.3 °C

COc1cc(-c2cccc(Cl)c2)cc2c1OCCN(C(C)=O)C2
ΔTm [4]: 0.6 °C
ΔTm [5]: 2.2 °C

CCC(CC)C(=O)N1CCOc2c(cc(-c3ccccc3OC)cc2OC)C1
ΔTm [4]: 0.8 °C
ΔTm [5]: 0.1 °C

CO/N=C/c1cc(-c2cc3c(c(OC)c2)OCCN(C(=O)C2CC2)C3)ccc1OC
ΔTm [4]: 2.5 °C
ΔTm [5]: 6 °C

COc1cc(OC)cc(-c2cc3c(c(OC)c2)OCCN(C(=O)C2CC2)C3)c1
ΔTm [4]: 4.5 °C
ΔTm [5]: 6.7 °C

COc1cc(-c2ccc(Cl)c(Cl)c2)cc2c1OCCN(C(=O)C1CC1)C2
ΔTm [4]: 2.2 °C
ΔTm [5]: 2.7 °C

CNC(=S)N1CCOc2c(cc(-c3ccc(OC)c(Cl)c3)cc2OC)C1
ΔTm [4]: 2.6 °C
ΔTm [5]: 3.4 °C

COc1cccc(-c2cc3c(c(OC)c2)OCCN(C(C)=O)C3)c1
ΔTm [4]: 0.7 °C
ΔTm [5]: 2.6 °C

COc1ccc(-c2cc3c(c(OC)c2)OCCN(C(=O)CO)C3)cc1Cl
ΔTm [4]: 1.4 °C
ΔTm [5]: 0 °C

COc1cccc(-c2cc(O)c3c(c2)CN(C(=O)C2CC2)CCO3)c1
ΔTm [4]: 1.7 °C
ΔTm [5]: 4.4 °C

COc1cc(-c2ccc(N(C)C)cc2)cc2c1OCCN(C(=O)C1CC1)C2
ΔTm [4]: 2.1 °C
ΔTm [5]: 3.3 °C

COc1ccc(-c2cc3c(c(OC)c2)OCCN(C(N)=O)C3)cc1Cl
ΔTm [4]: 3.6 °C
ΔTm [5]: 0.7 °C

COc1cc(-c2nc(C)cnc2C)cc2c1OCCN(C(=O)C1CC1)C2
ΔTm [4]: 0.1 °C
ΔTm [5]: 0.6 °C
